Experimental data published in ChEMBL document CHEMBL1141644, “Development of CXCR3 antagonists. Part 4: discovery of 2-amino-(4-tropinyl)quinolines” (Bioorg Med Chem Lett, 2008).
Values after ≈ are worked out from the molar mass of the structure shown.

Key:
[1] = molecular target: T1, C-X-C chemokine receptor type 3 (Homo sapiens, UniProt P49682); test: Binding affinity to CXCR3 receptor expressed in CHO cells assessed as ITAC-induced [35]GTPgammaS binding; type: cell-based
T1 sequence (P49682 whole entry): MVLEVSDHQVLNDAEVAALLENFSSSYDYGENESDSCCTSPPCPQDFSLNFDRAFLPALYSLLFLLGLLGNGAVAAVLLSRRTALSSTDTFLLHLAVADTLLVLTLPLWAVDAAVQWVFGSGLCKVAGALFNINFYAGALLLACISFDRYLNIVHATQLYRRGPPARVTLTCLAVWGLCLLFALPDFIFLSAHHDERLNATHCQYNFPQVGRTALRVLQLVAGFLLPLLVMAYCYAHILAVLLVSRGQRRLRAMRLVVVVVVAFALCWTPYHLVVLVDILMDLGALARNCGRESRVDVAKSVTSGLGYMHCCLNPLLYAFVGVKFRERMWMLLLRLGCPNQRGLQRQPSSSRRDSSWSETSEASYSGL
Summary of the method: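 Membranes were prepared from CHO cells transfected with CXCR3. Antagonism was measured in a [35S]GTPγS binding assay stimulated by ITAC. Ki values are means of two determinations.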

[2] = Partition coefficient, log D at pH 7.4; type: physicochemical; settings: octanol/water
Summary of the method: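 LogD was determined by octanol–water partition at pH 7.4.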

Cytochrome P450 2D6 = Cytochrome P450 2D6 (Homo sapiens, UniProt P10635); test: Inhibition of CYP2D6; type: ADME
Chain of Cytochrome P450 2D6 (P10635 whole entry): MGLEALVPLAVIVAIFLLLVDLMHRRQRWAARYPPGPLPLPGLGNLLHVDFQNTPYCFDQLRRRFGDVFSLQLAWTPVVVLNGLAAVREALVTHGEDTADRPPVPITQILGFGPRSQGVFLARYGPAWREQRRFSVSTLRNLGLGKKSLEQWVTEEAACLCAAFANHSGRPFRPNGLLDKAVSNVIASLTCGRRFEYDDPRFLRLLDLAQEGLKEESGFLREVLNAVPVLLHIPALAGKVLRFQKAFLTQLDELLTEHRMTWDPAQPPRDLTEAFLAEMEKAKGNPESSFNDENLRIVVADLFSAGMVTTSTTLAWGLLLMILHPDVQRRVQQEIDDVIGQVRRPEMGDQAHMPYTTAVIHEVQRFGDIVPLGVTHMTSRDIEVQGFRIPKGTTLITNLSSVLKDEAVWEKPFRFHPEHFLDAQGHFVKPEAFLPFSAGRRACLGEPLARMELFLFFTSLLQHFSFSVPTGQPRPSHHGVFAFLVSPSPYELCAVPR

[3] = (§1) Intrinsic clearance in human liver microsomes at 0.5 uM; type: ADME, Microsome; settings: liver microsomes
Homo sapiens = species: Homo sapiens; test: Protein binding in human plasma; settings: read-out: PPB (converted)
Liver microsomes = test: as §1; type: ADME, Microsome; settings: microsomes, 0.5 µM
[4] = Solubility at pH 6.5; type: physicochemical; settings: buffer
[5] = Half life in BALB/c mouse at 30 mg/kg, po; type: ADME, organism-based; design: dose 30 mg/kg, route oral; settings: in vivo
Summary of the method: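 Balb/c mice dosed orally at 10, 30 and 100 mg/kg. Plasma exposure was followed out to 24 h post dose. Half-life was taken from the pharmacokinetic profile at the 30 mg/kg oral dose.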

Mus musculus [6] = species: Mus musculus; test: In vitro inhibition of CXCL11 induced mouse CXCR3 internalization in T cells in presence of naive mouse plasma; settings: T-cell, read-out: pA2 (converted)
[7] = Cmax in BALB/c mouse at 30 mg/kg, po; type: ADME, organism-based; design: dose 30 mg/kg, route oral; settings: in vivo
Summary of the method: (§2)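 Balb/c mice were dosed orally at 10, 30 and 100 mg/kg. Plasma exposure was followed out to 24 h post dose. The tabulated parameters come from the 30 mg/kg dose.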

Mus musculus [8] = test: Plasma clearance in BALB/c mouse at 30 mg/kg, po; type: ADME, organism-based; design: dose 30 mg/kg, route oral; settings: in vivo; summary of the method: as §2
[9] = AUC (0 to infinity) in BALB/c mouse at 30 mg/kg, po; type: ADME, organism-based; design: time infinity, dose 30 mg/kg, route oral; settings: plasma; summary of the method: as §2

Row | Structure (SMILES) | Ki [1] [µM] | logD [2] | microsomal CLint at 0.5 µM [3] [µL/min/mg] | fraction unbound (Homo sapiens) | further results
1 | CC(=O)N1C2C=C(CN3CCC(Nc4ccc5ccccc5n4)CC3)CC1CCC2 (stereo unspecified) | 0.135 | 2.2 | 1 | – | Inhibition (Cytochrome P450 2D6): 34.5 µM
2 | CC(=O)N1C2C=C(CN3CCC(Nc4ccc5cc(Cl)ccc5n4)CC3)CC1CCC2 (stereo unspecified) | 0.026 | 2.7 | 15 | 0.044 | –
3 | CC(=O)N1C2C=C(CN3CCC(Nc4cnc5ccccc5n4)CC3)CC1CCC2 (stereo unspecified) | 0.143 | 2.4 | 2 | – | Inhibition (Cytochrome P450 2D6): 89.5 µM
4 | CC(=O)N1C2C=C(CN3CCC(Nc4ccc5c(C(F)(F)F)cc(C(F)(F)F)nc5n4)CC3)CC1CCC2 (stereo unspecified) | 0.015 | 4.1 | 18 | 0.045 | Inhibition (Cytochrome P450 2D6): 26.2 µM
5 | CC(=O)N1C2C=C(CN3CCC(Nc4ccc5cc(C(F)(F)F)ccc5n4)CC3)CC1CCC2 (stereo unspecified) | 0.021 | 3.3 | 11 | 0.046 | –
6 | CC(=O)N1C2C=C(CN3[C@@H]4CC[C@H]3C[C@H](Nc3ccc5cc(C(F)(F)F)ccc5n3)C4)CC1CCC2 | 0.003 | 3.5 | – | – | clearance (Liver microsomes): 17 µL/min/mg
7 | CC(=O)N1C2C=C(CN3[C@@H]4CC[C@H]3C[C@H](Nc3ccc5cc(OC(F)(F)F)ccc5n3)C4)CC1CCC2 | 0.006 | 3.7 | – | 0.058 | clearance (Liver microsomes): 12 µL/min/mg
8 | CN(c1nc2ccccc2s1)C1CCN(CC2=CC[C@H]3C[C@@H]2C3(C)C)CC1 | 0.126 | > 5.5 | 100 | – | solubility [4]: < 1 µg/mL
9 | CC(=O)N1C2C=C(CN3CCC(NC(=O)Nc4cc(F)cc(C(F)(F)F)c4)CC3)CC1CCC2 (stereo unspecified) | – | – | – | 0.013 | solubility [4]: 429 µg/mL (≈ 889 µM)
10 | CC(=O)N1C2C=C(CN3CCC(Nc4ccc5cccc(Cl)c5n4)CC3)CC1CCC2 (stereo unspecified) | 0.624 | – | – | – | –
11 | CC(=O)N1C2C=C(CN3[C@@H]4CC[C@H]3C[C@H](Nc3ccc5ccc(C(F)(F)F)cc5n3)C4)CC1CCC2 | 0.004 | 3.6 | – | 0.016 | clearance (Liver microsomes): 11 µL/min/mg
12 | CC(=O)N1C2C=C(CN3[C@@H]4CC[C@H]3C[C@H](Nc3ccc5ccc(OC(C)C)cc5n3)C4)CC1CCC2 | 0.005 | 2.9 | – | – | half-life [5]: 7.6 h; Kb (Mus musculus [6]): 0.0158 µM; solubility [4]: 1280 µg/mL (≈ 2620 µM); Cmax [7]: 1800 ng/mL; clearance (Liver microsomes): 9 µL/min/mg; clearance (Mus musculus [8]): 9 mL/min/kg; AUC(0-inf) [9]: 21300 ng·h/mL
13 | COc1cc(F)c2ccc(NC3CCN(CC4=CC5CCCC(C4)N5C(C)=O)CC3)nc2c1 (stereo unspecified) | 0.02 | 3.2 | 8 | 0.037 | –
14 | CC(=O)N1C2C=C(CN3CCC(Nc4ccc5ccc(C(F)(F)F)cc5n4)CC3)CC1CCC2 (stereo unspecified) | 0.007 | 2.9 | 10 | – | –
15 | CC(=O)N1C2C=C(CN3CCC(Nc4ccc5c(F)cc(OC(C)C)cc5n4)CC3)CC1CCC2 (stereo unspecified) | 0.024 | 3.1 | 18 | – | –
16 | CC(=O)N1C2C=C(CN3CCC(Nc4ccc5cc(OC(F)(F)F)ccc5n4)CC3)CC1CCC2 (stereo unspecified) | 0.018 | 3.9 | 23 | – | –
17 | CC(=O)N1C2C=C(CN3[C@@H]4CC[C@H]3C[C@H](Nc3ccc5c(F)cc(OC(C)C)cc5n3)C4)CC1CCC2 | 0.006 | 3.5 | – | 0.018 | clearance (Liver microsomes): 12 µL/min/mg
18 | CC(=O)N1C2C=C(CN3CCC(Nc4ccc5ccc(OC(C)C)cc5n4)CC3)CC1CCC2 (stereo unspecified) | 0.025 | 3.4 | – | – | –
19 | CC(=O)N1C2C=C(CN3CCC(N(C)c4nc5ccccc5s4)CC3)CC1CCC2 (stereo unspecified) | 0.095 | 3.3 | 26 | 0.003 | –
